Measured values: ChEMBL document CHEMBL1914346, “Discovery and synthesis of novel substituted benzocoumarins as orally active lipid modulating agents” (Bioorg Med Chem Lett, 2011)

What was measured:
[1] = Antioxidant activity assessed as trolox equivalent by TEAC assay; assay type: functional
Syrian golden hamster [2] = assay: Toxicity in syrian golden hamster; assay type: organism-based, Mesocricetus auratus; details: in vivo
Procedure, shortened: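 HFD-fed male Golden Syrian hamsters, eight per group, dosed orally at 10 mg/kg once daily for 7 days in 0.1% gum acacia. Body weight was recorded daily and food intake was monitored, then compared with HFD vehicle controls.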

Syrian golden hamster [3] = assay: Antidyslipidemic activity in high fat diet-fed dyslipidemic syrian golden hamster model assessed as decrease in serum triglyceride level at 10 mg/kg, po administered once daily for 7 days relative to vehicle treated control; assay type: functional, Mesocricetus auratus; parameters: scale not given: the % may be the effect or the level left
Procedure, shortened: (§1)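 Male Golden Syrian hamsters, 12 weeks old, 110 ± 10 g, eight per group, fed high-fat diet plus fructose daily on days 1–10. Oral dosing once daily on days 4–10 in 0.1% gum acacia; HFD-fed vehicle animals served as controls. After the last dose, retro-orbital blood was taken into EDTA and plasma lipids were measured enzymatically on an autoanalyzer. Results are % change versus HFD controls; t-test/ANOVA, p<0.05.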

Syrian golden hamster [4] = assay: Antidyslipidemic activity in high fat diet-fed dyslipidemic syrian golden hamster model assessed as increase in serum HDL level at 10 mg/kg, po administered once daily for 7 days relative to vehicle treated control; assay type: functional, Mesocricetus auratus; procedure, shortened: as §1
Syrian golden hamster [5] = assay: Antidyslipidemic activity in high fat diet-fed dyslipidemic syrian golden hamster model assessed as increase in serum ratio of serum HDL/total cholesterol level at 10 mg/kg, po administered once daily for 7 days relative to vehicle treated control; assay type: functional, Mesocricetus auratus; procedure, shortened: as §1
Syrian golden hamster [6] = assay: Antidyslipidemic activity in high fat diet-fed dyslipidemic syrian golden hamster model assessed as decrease in serum LDL level at 10 mg/kg, po administered once daily for 7 days relative to vehicle treated control; assay type: functional, Mesocricetus auratus; parameters: scale not given: the % may be the effect or the level left; procedure, shortened: as §1
Syrian golden hamster [7] = assay: Antidyslipidemic activity in high fat diet-fed dyslipidemic syrian golden hamster model assessed as decrease in serum total cholesterol level at 10 mg/kg, po administered once daily for 7 days relative to vehicle treated control; assay type: functional, Mesocricetus auratus; parameters: scale not given: the % may be the effect or the level left; procedure, shortened: as §1
Syrian golden hamster [8] = assay: Antidyslipidemic activity in high fat diet-fed dyslipidemic syrian golden hamster model assessed as decrease in serum HDL level at 10 mg/kg, po administered once daily for 7 days relative to vehicle treated control; assay type: functional, Mesocricetus auratus; parameters: scale not given: the % may be the effect or the level left
Procedure, shortened: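 Male Golden Syrian hamsters (12 weeks, 110 ± 10 g) fed high fat diet with fructose daily days 1–10; dosed orally once daily days 4–10 in 0.1% gum acacia vehicle, eight per group. Blood drawn from retro-orbital plexus into EDTA after last dose; plasma HDL-C by enzymatic auto-analyzer. Reported as % change versus vehicle-treated HFD group; t-test/ANOVA, p < 0.05.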

Syrian golden hamster [9] = assay: Antidyslipidemic activity in high fat diet-fed dyslipidemic syrian golden hamster model assessed as increase in serum ratio of HDL/total cholesterol level at 25 mg/kg, po administered once daily for 7 days relative to vehicle treated control; assay type: functional, Mesocricetus auratus; procedure, shortened: as §1
[10] = target: T1, 3-hydroxy-3-methylglutaryl-coenzyme A reductase (Homo sapiens) (UniProt P04035); assay: Inhibition of HMG-CoA reductase using HMG-CoA as substrate at 100 uM
T1 sequence (whole entry): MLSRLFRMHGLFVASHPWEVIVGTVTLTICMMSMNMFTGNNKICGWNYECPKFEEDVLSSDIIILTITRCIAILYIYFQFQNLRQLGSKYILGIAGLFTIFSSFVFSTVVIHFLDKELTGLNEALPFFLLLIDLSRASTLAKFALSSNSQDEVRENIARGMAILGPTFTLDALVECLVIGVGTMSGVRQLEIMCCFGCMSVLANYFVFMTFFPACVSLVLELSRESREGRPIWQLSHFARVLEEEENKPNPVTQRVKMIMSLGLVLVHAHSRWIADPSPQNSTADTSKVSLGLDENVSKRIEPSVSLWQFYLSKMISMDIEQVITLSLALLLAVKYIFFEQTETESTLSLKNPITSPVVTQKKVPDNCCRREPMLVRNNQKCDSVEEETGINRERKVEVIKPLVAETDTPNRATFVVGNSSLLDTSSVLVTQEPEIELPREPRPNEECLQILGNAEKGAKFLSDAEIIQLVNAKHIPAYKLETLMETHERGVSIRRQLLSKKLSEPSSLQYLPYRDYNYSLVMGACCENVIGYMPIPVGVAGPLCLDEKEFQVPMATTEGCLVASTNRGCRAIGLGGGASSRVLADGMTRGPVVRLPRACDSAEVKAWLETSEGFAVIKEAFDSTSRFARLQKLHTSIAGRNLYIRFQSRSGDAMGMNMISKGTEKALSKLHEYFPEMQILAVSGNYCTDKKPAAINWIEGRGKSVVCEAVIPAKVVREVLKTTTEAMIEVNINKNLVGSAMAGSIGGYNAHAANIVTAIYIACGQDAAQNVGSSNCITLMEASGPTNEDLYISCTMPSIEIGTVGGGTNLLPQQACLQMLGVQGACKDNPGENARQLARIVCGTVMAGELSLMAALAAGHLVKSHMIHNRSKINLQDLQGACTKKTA
Procedure, shortened: (§2)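 HMG-CoA reductase kit assay using supplied HMGR enzyme, HMG-CoA substrate, NADPH and assay buffer. Test concentrations were 5, 10, 25, 50 and 100 µM, with % inhibition recorded at each.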

[11] = target: T1, 3-hydroxy-3-methylglutaryl-coenzyme A reductase (Homo sapiens); assay: Inhibition of HMG-CoA reductase using HMG-CoA as substrate at 10 uM; procedure, shortened: as §2
Syrian golden hamster [12] = assay: Antidyslipidemic activity in high fat diet-fed dyslipidemic syrian golden hamster model assessed as decrease in serum total cholesterol level at 25 mg/kg, po administered once daily for 7 days relative to vehicle treated control; assay type: functional, Mesocricetus auratus; parameters: scale not given: the % may be the effect or the level left; procedure, shortened: as §1
[13] = target: T1, 3-hydroxy-3-methylglutaryl-coenzyme A reductase (Homo sapiens); assay: Inhibition of HMG-CoA reductase using HMG-CoA as substrate at 5 uM; procedure, shortened: as §2
Syrian golden hamster [14] = assay: Antidyslipidemic activity in high fat diet-fed dyslipidemic syrian golden hamster model assessed as decrease in serum triglyceride level at 25 mg/kg, po administered once daily for 7 days relative to vehicle treated control; assay type: functional, Mesocricetus auratus; parameters: scale not given: the % may be the effect or the level left; procedure, shortened: as §1
[15] = target: T1, 3-hydroxy-3-methylglutaryl-coenzyme A reductase (Homo sapiens); assay: Inhibition of HMG-CoA reductase using HMG-CoA as substrate at 50 uM; procedure, shortened: as §2
[16] = target: T1, 3-hydroxy-3-methylglutaryl-coenzyme A reductase (Homo sapiens); assay: Inhibition of HMG-CoA reductase using HMG-CoA as substrate at 25 uM; procedure, shortened: as §2
Syrian golden hamster [17] = assay: Antidyslipidemic activity in high fat diet-fed dyslipidemic syrian golden hamster model assessed as increase in serum HDL level at 25 mg/kg, po administered once daily for 7 days relative to vehicle treated control; assay type: functional, Mesocricetus auratus; procedure, shortened: as §1
Syrian golden hamster [18] = assay: Antidyslipidemic activity in high fat diet-fed dyslipidemic syrian golden hamster model assessed as decrease in serum LDL level at 25 mg/kg, po administered once daily for 7 days relative to vehicle treated control; assay type: functional, Mesocricetus auratus; parameters: scale not given: the % may be the effect or the level left; procedure, shortened: as §1

| Compound | Activity [1] [mM] | Activity (Syrian golden hamster [2]) | Activity (Syrian golden hamster [3]) [%] | Activity (Syrian golden hamster [5]) [%] | Activity (Syrian golden hamster [6]) [%] | Activity (Syrian golden hamster [7]) [%] | also measured |
| --- | --- | --- | --- | --- | --- | --- | --- |
| O=C1O[C@H]([C@@H](O)CO)C(O)=C1O | 3.13 |  |  |  |  |  |  |
| Cc1cc(=O)oc2c3c(ccc12)C(=O)/C(=C/NCC(C)(C)CO)C=C3C=O | 1.9 | Non-toxic | 49 | 61 | 36 | 36 | Activity (Syrian golden hamster [4]): 1% |
| Cc1cc(=O)oc2c3c(ccc12)C(=O)/C(=C/NCCBr)C=C3C=O | 0.1 | Non-toxic | 40 | 15 | 10 | 13 | Activity (Syrian golden hamster [8]): 1% |
| CC[C@H](C)C(=O)O[C@H]1C[C@@H](C)C=C2C=C[C@H](C)[C@H](CC[C@@H]3C[C@@H](O)CC(=O)O3)[C@H]21 [LOVASTATIN] |  |  |  |  |  |  | Activity (Syrian golden hamster [9]): 12%; inhibition [10]: 84.4%; inhibition [11]: 46.7%; Activity (Syrian golden hamster [12]): 9%; inhibition [13]: 27.5%; Activity (Syrian golden hamster [14]): 29%; inhibition [15]: 77.3%; inhibition [16]: 69.1%; Activity (Syrian golden hamster [17]): 3%; Activity (Syrian golden hamster [18]): 11% |
